According to the RNAGym collection of RNA variant scans (doi:10.1002/anie.201605470):

B1: Osa-1-4 twister ribozyme (parent)
chain: CCGCCUAACACUGCCAAUGCCGGUCCCAAGCCCGGAUAAAAGUGGAGGGGGCGG

Variants of: B1
Experiment: self-cleavage, relative activity (ratio to wild type); higher = more cleavage; co-transcriptional
Outline: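 In vitro transcription at 37 °C for 2 h allowed the twister ribozyme to cleave itself as it was made. Its 54-nucleotide Oryza sativa template had been synthesised with 97 % wild-type base and 1 % of each other base at the 48 positions downstream of the cleavage site. A template-switching oligonucleotide was used for reverse transcription, followed by PCR amplification and deep sequencing. Whether reads carried upstream sequence set the cleavage status, and relative activity is the fraction cleaved normalised to wild type.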

For A8G G49C, which self-cleavage is on record?
The self-cleavage was 0.05.

Which self-cleavage does the source give for A8G G49U here?
The self-cleavage was 0.06.

With A8G G49A as the variant, how does the self-cleavage read?
The self-cleavage was 0.08.

For A7U G34C, which self-cleavage is on record?
Its self-cleavage is 0.1.

With A7U G34U as the variant, how does the self-cleavage read?
Its self-cleavage is 0.07.

For A7U G34A, which self-cleavage is on record?
The self-cleavage was 0.08.

With A7U G50A as the variant, how does the self-cleavage read?
Its self-cleavage is 0.07.

With A7U G50C as the variant, how does the self-cleavage read?
The self-cleavage was 0.06.

With A7U G50U as the variant, how does the self-cleavage read?
Its self-cleavage is 0.07.

With A8C C15A as the variant, how does the self-cleavage read?
Its self-cleavage is 0.21.

Which self-cleavage does the source give for A8C C15U here?
The self-cleavage was 0.04.

Which self-cleavage does the source give for A8C C15G here?
The self-cleavage was 0.05.

Which self-cleavage does the source give for A8G G34U here?
The self-cleavage was 0.16.

With A8G G34A as the variant, how does the self-cleavage read?
Its self-cleavage is 0.27.

Which self-cleavage does the source give for A8G G34C here?
Its self-cleavage is 0.13.

Which self-cleavage does the source give for A8C C26G here?
Its self-cleavage is 0.02.

With A8C C26U as the variant, how does the self-cleavage read?
Its self-cleavage is 0.06.

With A8C C26A as the variant, how does the self-cleavage read?
The self-cleavage was 0.03.

Which self-cleavage does the source give for A7U G49A here?
Its self-cleavage is 0.04.

With A7U G49C as the variant, how does the self-cleavage read?
Its self-cleavage is 0.03.

Which self-cleavage does the source give for A7U G49U here?
The self-cleavage was 0.03.

Which self-cleavage does the source give for A8U C27A here?
Its self-cleavage is 0.06.

With A8U C27U as the variant, how does the self-cleavage read?
The self-cleavage was 0.07.

With A8U C27G as the variant, how does the self-cleavage read?
The self-cleavage was 0.05.

For A8G G50U, which self-cleavage is on record?
Its self-cleavage is 0.43.

With A8G G50C as the variant, how does the self-cleavage read?
The self-cleavage was 0.27.

For A8G G50A, which self-cleavage is on record?
Its self-cleavage is 0.53.

Which self-cleavage does the source give for A8U C31U here?
The self-cleavage was 0.06.

Which self-cleavage does the source give for A8U C31A here?
The self-cleavage was 0.03.

For A8U C31G, which self-cleavage is on record?
The self-cleavage was 0.05.

With A8U C25U as the variant, how does the self-cleavage read?
Its self-cleavage is 0.11.

For A8U C25A, which self-cleavage is on record?
The self-cleavage was 0.07.

Which self-cleavage does the source give for A8U C25G here?
The self-cleavage was 0.05.

With A7U G22C as the variant, how does the self-cleavage read?
Its self-cleavage is 0.07.

Which self-cleavage does the source give for A7U G22A here?
The self-cleavage was 0.09.

Which self-cleavage does the source give for A7U G22U here?
The self-cleavage was 0.06.

For A8G U37A, which self-cleavage is on record?
Its self-cleavage is 0.56.

For A8G U37C, which self-cleavage is on record?
The self-cleavage was 0.68.

With A8G U37G as the variant, how does the self-cleavage read?
The self-cleavage was 0.75.

For A8G U43A, which self-cleavage is on record?
Its self-cleavage is 0.23.

Which self-cleavage does the source give for A8G U43C here?
Its self-cleavage is 0.14.

Which self-cleavage does the source give for A8G U43G here?
Its self-cleavage is 0.15.

With A8G U24G as the variant, how does the self-cleavage read?
The self-cleavage was 0.03.

For A8G U24C, which self-cleavage is on record?
Its self-cleavage is 0.1.

For A8G U24A, which self-cleavage is on record?
Its self-cleavage is 0.12.

For A7U C26A, which self-cleavage is on record?
Its self-cleavage is 0.02.

Which self-cleavage does the source give for A7U C26G here?
Its self-cleavage is 0.05.

Which self-cleavage does the source give for A7U C26U here?
Its self-cleavage is 0.07.

Which self-cleavage does the source give for A8G C32A here?
Its self-cleavage is 0.05.

For A8G C32G, which self-cleavage is on record?
Its self-cleavage is 0.13.

Which self-cleavage does the source give for A8G C32U here?
The self-cleavage was 0.07.

For A8G G45A, which self-cleavage is on record?
Its self-cleavage is 0.09.

With A8G G45C as the variant, how does the self-cleavage read?
Its self-cleavage is 0.05.

Which self-cleavage does the source give for A8G G45U here?
Its self-cleavage is 0.14.

Which self-cleavage does the source give for A8U C32A here?
Its self-cleavage is 0.03.

Which self-cleavage does the source give for A8U C32U here?
The self-cleavage was 0.06.

For A8U C32G, which self-cleavage is on record?
Its self-cleavage is 0.07.

With A8C C25G as the variant, how does the self-cleavage read?
Its self-cleavage is 0.03.

Which self-cleavage does the source give for A8C C25A here?
The self-cleavage was 0.05.

Which self-cleavage does the source give for A8C C25U here?
The self-cleavage was 0.07.

Which self-cleavage does the source give for A8G G13A here?
The self-cleavage was 0.1.

With A8G G13U as the variant, how does the self-cleavage read?
The self-cleavage was 0.03.

For A8G G13C, which self-cleavage is on record?
The self-cleavage was 0.03.

For A8C G34C, which self-cleavage is on record?
Its self-cleavage is 0.06.

With A8C G34A as the variant, how does the self-cleavage read?
Its self-cleavage is 0.07.

With A8C G34U as the variant, how does the self-cleavage read?
Its self-cleavage is 0.07.

For A7U G51U, which self-cleavage is on record?
The self-cleavage was 0.05.

Which self-cleavage does the source give for A7U G51A here?
Its self-cleavage is 0.07.

For A7U G51C, which self-cleavage is on record?
The self-cleavage was 0.03.

With A7U U37G as the variant, how does the self-cleavage read?
The self-cleavage was 0.1.

For A7U U37A, which self-cleavage is on record?
Its self-cleavage is 0.07.

With A7U U37C as the variant, how does the self-cleavage read?
The self-cleavage was 0.08.

For A8G C26A, which self-cleavage is on record?
Its self-cleavage is 0.04.

Which self-cleavage does the source give for A8G C26G here?
Its self-cleavage is 0.27.

Which self-cleavage does the source give for A8G C26U here?
Its self-cleavage is 0.18.

For A8C U18C, which self-cleavage is on record?
The self-cleavage was 0.08.

Which self-cleavage does the source give for A8C U18G here?
The self-cleavage was 0.17.

For A8C U18A, which self-cleavage is on record?
The self-cleavage was 0.07.

For A8U C11G, which self-cleavage is on record?
The self-cleavage was 0.08.

For A8U C11A, which self-cleavage is on record?
Its self-cleavage is 0.08.

With A8U C11U as the variant, how does the self-cleavage read?
The self-cleavage was 0.11.

Which self-cleavage does the source give for A7U G47A here?
The self-cleavage was 0.05.

With A7U G47C as the variant, how does the self-cleavage read?
The self-cleavage was 0.04.

With A7U G47U as the variant, how does the self-cleavage read?
The self-cleavage was 0.04.
